Compound activity: PubChem, several laboratories
Sampled rows, rich in hits. Any-hit rate of the full collection: about 2.6%.
T cell HTS = T cell immune modulators affecting CD8 T cell-vesicle binding; 2C CD8+ T cell-vesicle binding, flow cytometry; active compounds read low; response (vesicle binding), % at 7 µM; actives 0.068% (n = 330,000);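 active = response, share of CD8 T cells binding vesicles, and their 90th percentile fluorescence all below set limits, cut at about 80% in these data, passing the limit was not always enough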;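 note: values below 100% mean blocked vesicle binding to the CD8+ T cells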
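System: murine 2C transgenic CD8+ T lymphocytes; also added: QL9-loaded Drosophila micro-vesicles; times: binding 1.5 h at 37 °C; measured by: flow cytometry, PE anti-B7-1 (FL2) versus Alexa647 anti-CD8 (FL8), PFA-fixed; control set: Peptide-free naked vesicles (low) and QL9 vesicles with 0.7% DMSO vehicle (high)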
Rce1 inhib = blocks yeast Ras-converting enzyme; Q03530; yeast membranes, quenched prenylated peptide cleavage fluorescence; calls only; actives 0.27% (n = 290,000);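 active = fall in fluorescence gain of 50% or more versus controls, with final raw signal at or below 3038400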;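 note: plate controls were neutral control wells for no effect and wells lacking membranes for full effect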
Myeloid diff 2 = myeloid differentiation induction; calls only at 10 µM; actives 1% (n = 360,000); AID 624256; ER-HoxA9 myeloid progenitors, lysozyme-GFP differentiation, flow cytometry;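 active = normalized GFP-positive differentiation at or above the plate's own cutoff, the solvent-only control mean plus 3 SD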;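 note: cells exposed to compound for four days before flow analysis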
Rin1-Abl PPI inh = blocks binding of human Rin1 to Abl; P00519+Q13671; TR-FRET Rin1/Abl binding, biochemical; inhibition, % at 7.35 µM; actives 0.4% (n = 360,000); AID 588664; in the data active = inhibition above about 5%, passing the limit was not always enough
Target sequence (P00519 whole entry, looked up): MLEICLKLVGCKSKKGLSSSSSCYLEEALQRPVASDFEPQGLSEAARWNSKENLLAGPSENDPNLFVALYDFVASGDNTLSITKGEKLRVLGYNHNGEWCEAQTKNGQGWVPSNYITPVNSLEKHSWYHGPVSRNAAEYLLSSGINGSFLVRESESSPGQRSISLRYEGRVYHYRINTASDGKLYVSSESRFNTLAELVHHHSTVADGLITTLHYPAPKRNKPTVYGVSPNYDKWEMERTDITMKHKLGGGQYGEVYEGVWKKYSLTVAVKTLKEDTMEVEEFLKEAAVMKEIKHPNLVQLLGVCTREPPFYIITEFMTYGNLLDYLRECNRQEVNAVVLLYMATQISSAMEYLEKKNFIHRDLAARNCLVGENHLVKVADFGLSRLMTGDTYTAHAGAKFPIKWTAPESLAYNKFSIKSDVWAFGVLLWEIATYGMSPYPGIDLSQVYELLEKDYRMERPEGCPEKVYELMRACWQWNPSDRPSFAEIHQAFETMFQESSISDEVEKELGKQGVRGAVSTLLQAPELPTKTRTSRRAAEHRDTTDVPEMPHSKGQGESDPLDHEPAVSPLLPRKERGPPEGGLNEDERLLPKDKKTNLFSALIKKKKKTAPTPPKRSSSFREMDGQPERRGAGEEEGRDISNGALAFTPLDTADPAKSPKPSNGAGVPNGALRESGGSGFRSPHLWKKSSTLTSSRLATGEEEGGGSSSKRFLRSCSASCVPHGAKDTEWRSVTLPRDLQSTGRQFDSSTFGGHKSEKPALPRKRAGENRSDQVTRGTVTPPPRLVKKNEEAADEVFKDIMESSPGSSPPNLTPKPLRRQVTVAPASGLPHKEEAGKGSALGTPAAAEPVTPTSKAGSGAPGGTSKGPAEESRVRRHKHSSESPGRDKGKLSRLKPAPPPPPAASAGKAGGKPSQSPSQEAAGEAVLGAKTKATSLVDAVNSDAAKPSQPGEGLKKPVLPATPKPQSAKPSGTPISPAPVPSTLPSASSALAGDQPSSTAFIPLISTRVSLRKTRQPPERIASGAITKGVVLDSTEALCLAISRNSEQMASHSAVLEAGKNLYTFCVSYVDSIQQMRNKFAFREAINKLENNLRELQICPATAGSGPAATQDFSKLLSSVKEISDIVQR
Target sequence (Q13671 whole entry, looked up): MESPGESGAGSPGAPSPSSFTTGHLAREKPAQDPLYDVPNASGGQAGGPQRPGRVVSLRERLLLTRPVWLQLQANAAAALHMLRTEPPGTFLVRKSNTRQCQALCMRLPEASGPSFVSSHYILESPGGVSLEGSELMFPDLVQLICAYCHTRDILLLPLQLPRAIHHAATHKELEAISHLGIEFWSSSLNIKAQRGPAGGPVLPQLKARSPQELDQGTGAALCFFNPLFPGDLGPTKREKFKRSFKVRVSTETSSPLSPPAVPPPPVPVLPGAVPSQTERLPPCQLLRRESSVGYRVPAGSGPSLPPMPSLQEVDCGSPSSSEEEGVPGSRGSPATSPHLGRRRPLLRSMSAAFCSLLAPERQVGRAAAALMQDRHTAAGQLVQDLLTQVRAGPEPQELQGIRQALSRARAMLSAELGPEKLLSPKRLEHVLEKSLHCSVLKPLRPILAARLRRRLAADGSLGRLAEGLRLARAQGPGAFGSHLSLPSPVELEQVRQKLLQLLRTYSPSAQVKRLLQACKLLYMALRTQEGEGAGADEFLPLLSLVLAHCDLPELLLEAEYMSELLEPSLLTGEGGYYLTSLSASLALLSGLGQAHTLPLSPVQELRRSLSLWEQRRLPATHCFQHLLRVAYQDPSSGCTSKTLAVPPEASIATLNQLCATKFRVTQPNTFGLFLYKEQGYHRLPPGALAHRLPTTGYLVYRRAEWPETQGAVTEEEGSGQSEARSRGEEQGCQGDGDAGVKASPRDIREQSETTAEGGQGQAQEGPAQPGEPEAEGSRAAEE
GRK2 inh = blocks RNA aptamer binding to human GRK2; bead flow cytometry, FAM-aptamer displacement from GRK2; inhibition of aptamer binding, % at 10 µM; actives 0.59% (n = 330,000); AID 488847;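 active = inhibition of aptamer binding above 40%, roughly 3 SD of noise, on plates passing a quality check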;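 note: median bead fluorescence of bound FAM aptamer so fluorescent compounds give negative values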
SKN-1 block = inhibitors of C. elegans SKN-1; C. elegans VP596 Pgst-4::GFP/RFP ratio, acrylamide-induced, 24 h; inhibition, % at 21.8 µM; actives 0.49% (n = 360,000);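 active = interference check ratio from 0.5 to 1.5 plus GFP to RFP signal ratio inhibition reaching or exceeding a fixed threshold, cut at about 30% in these data, passing the limit was not always enough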
* = called active by the depositor; i = inactive; ? = inconclusive; / = not tested or not shown; + = active, no number.

SMILES	T cell HTS	Rce1 inhib	Myeloid diff 2	Rin1-Abl PPI inh	GRK2 inh	SKN-1 block
CC1CCN(S(=O)(=O)c2ccc(C(=O)N3CCOCC3)cc2)CC1	536.1	i	i	2.4	4.0	38.7*
OC(CN1CCN(C(c2ccccc2)c2ccccc2)CC1)c1ccccc1 (centres undefined)	502.4	i	i	-0.5	0.0	39.5*
N#C/C(=C\c1ccccn1)c1ccccn1	245.1	i	+	1.2	0.0	-16.4
Clc1ccc2c(NCCNC3CCCCC3)ccnc2c1	/	/	+	1.7	/	-0.3
CCCC1(C(=O)OCC)NC(c2ccc(N(C)C)cc2)C2C(=O)N(c3ccccc3)C(=O)C21 (centres undefined)	145.8	i	i	-3.4	1.0	38.5*
CCOC(=O)c1cc([N+](=O)[O-])sc1NC(=O)c1ccc(S(=O)(=O)N2CC3(C)CC2CC(C)(C)C3)cc1 (centres undefined)	193.4	i	+	0.6	0.0	15.4
O=C(Cn1cc(C(F)(F)F)ccc1=O)NCC1CCCO1 (centres undefined)	460.4	/	i	1.2	2.0	4.1
Nc1ccc(Nc2ccccc2N)cc1	274.7	i	i	-14.7	9.0	4.4
Nc1cc[n+](CC(=O)c2ccc3c(c2)OCCO3)cc1	381.4	/	+	0.6	0.0	8.3
CCCC1=[N+](CC(=O)c2ccc(C)cc2)CCn2cccc21	198.9	i	+	-2.3	0.0	13.6
Clc1ccc(CSc2ncn(-c3ccccc3)n2)cc1	347.8	i	i	1.8	0.0	76.5*
Cc1ccc(S(=O)(=O)Nc2cc3c4c(c2)CC(=O)N4CCC3)cc1	249.0	i	i	-0.2	0.0	24.6
CC(/C=C/c1ccccc1)=N/O	282.9	i	i	-0.3	0.0	-8.4
COc1cccc(OCc2cc(C(=O)N3CCC(c4ccncc4)CC3)no2)c1	88.6	i	+	3.2	1.0	3.9
OCCNc1ncnc2c1cnn2Cc1ccccc1	197.1	i	i	-0.7	0.0	-3.7
CC(NC(=O)c1ccccc1Br)c1nnc(SCC(=O)NC2CCCCC2)n1C (centres undefined)	195.2	i	i	1.0	2.0	-3.8
O=C(O)C1Sc2[nH]c(=O)sc2C2c3ccc(O)cc3OC(=O)C12 (centres undefined)	225.9	+	i	3.4	15.0	14.4
CC(C)(C)C(c1nc2ccccc2[nH]1)n1c(-c2cc(Cl)cc(Cl)c2)nc2ccccc21 (centres undefined)	/	/	i	/	/	24.8
C/C(=N/N=C(\C)c1ccccc1O)c1ccccc1O	181.0	i	i	-1.8	0.0	4.2
CN(C)CC(O)c1ccc(C=Cc2ccc(Cl)cc2)cc1 (centres undefined)	/	/	?	-2.6	/	52.5*
COc1ccc(-c2cc(NC=O)c3ncc(-c4cccc(C(=O)NCCN(C)C)c4)n3c2)c(OC)c1	/	/	+	-1.0	/	-16.0
COC(=O)c1cn(NC(=O)C2COc3ccccc3O2)c(=O)c2ccccc12 (centres undefined)	308.6	i	i	2.1	2.0	36.1*
O=C(COC(=O)c1ccc(NS(=O)(=O)c2cccs2)cc1O)Nc1nc2ccccc2s1	381.3	i	i	-2.3	0.0	7.1
CC(C)c1cc(=O)oc2c3c4c(cc12)CCCN4CCC3	264.0	?	i	-7.8	7.0	11.0
CCN1/C(=C2\SC(=S)N(Cc3ccccc3)C2=O)Sc2ccccc21	274.3	i	i	-1.5	0.0	12.5
SMILES	T cell HTS	Rce1 inhib	Myeloid diff 2	Rin1-Abl PPI inh	GRK2 inh	SKN-1 block
CC(C)(C)C(=O)/C=c1\s/c(=C\c2ccc(-c3ccc([N+](=O)[O-])cc3)o2)c(=O)n1CC(=O)NC(N)=O	i	i	+	0.6	1.0	1.5
CSc1nc2ccc(NC(=O)C3CC(=O)N(Cc4ccccc4)C3)cc2s1 (centres undefined)	580.2	i	+	2.5	0.0	-16.9
COc1cc(/C=N/N2C(=O)CSC2=S)cc(Br)c1O	/	/	i	-2.9	/	43.4*
COc1ccc(-c2c(-c3ccsc3)oc3ccc(N4CCOCC4)cc23)cn1	/	+	i	0.2	/	5.5
CCOC(=O)c1cc2c(=O)n3cccc(C)c3nc2n(CC(C)C)c1=NC(=O)c1ccco1	i	+	i	-3.5	4.0	-3.6
Clc1ccc(CN2CCCCCC2)cc1	237.8	i	i	-2.0	0.0	-2.7
C[C@]12CC[C@H]3C(=CCc4cc(O)ccc43)[C@@H]1CCC2=O	555.7	i	+	-3.8	0.0	14.7
CC(C)c1ccc(C(=O)Nc2ccc(N3CCOCC3)cc2)cc1	110.9	i	+	2.2	1.0	2.1
CCCS(=O)(=O)N1CCC(C(=O)Oc2ccc(OC)cc2)CC1	137.8	i	i	-1.9	0.0	-15.5
Cc1csc(NC(=O)Cc2ccccc2Cl)n1	160.6	i	i	0.0	11.0	-8.2
O=S(=O)(c1cccc(-c2n[nH]c(=S)n2-c2ccc(OC(F)(F)F)cc2)c1)N1CCOCC1	669.5	/	i	-0.1	20.0	10.2
Cc1ccc(C(=O)N(Nc2nc3ccccc3s2)C(=O)c2ccc(C)cc2)cc1	227.6	i	i	0.7	37.0	4.7
CN(C)c1ccc(CN2CCC(C(=O)NC(c3ccc(Cl)cc3)c3cnccn3)CC2)cc1 (centres undefined)	/	/	i	1.6	/	-10.5
CCn1c(=O)c(C(=O)NNC(=O)c2ccccc2F)c(O)c2ccccc21	347.2	/	?	3.3	7.0	-0.9
CC(C)[C@H](NC(=O)OCc1ccccc1)C(=O)N[C@@H](Cc1c[nH]c2ccccc12)C(=O)O	263.1	i	i	0.7	2.0	-1.0
CC(=O)c1ccc(C(=O)Nc2ccc(N3CCOCC3)cc2)cc1	304.3	i	i	0.7	2.0	-6.0
Cc1ccc(C(=O)NCC(=O)N2CCC(Cc3ccccc3)CC2)cc1	336.3	i	i	0.4	0.0	-8.7
CN1C(=CC=C2C=C(I)C(=O)C(I)=C2)C(C)(C)c2ccccc21	/	/	i	-4.9	/	78.4
Cc1ccc(S(=O)(=O)N2C[C@H]3C(=O)C[C@@H](c4ccccc4)N(S(=O)(=O)c4ccc(C)cc4)[C@H]3C[C@H]2c2ccccc2)cc1	/	/	i	1.4	/	-6.7
CCOC(=O)c1ccc(N2C(=O)CC(Sc3nc(C)cc(C)n3)C2=O)cc1 (centres undefined)	147.9	i	i	-1.1	0.0	0.4
COc1cc(-c2ccc3oc(-c4cccc(C)c4)c(C#CC4(O)CCCCC4)c3c2)cc(OC)c1OC	246.2	/	i	-0.3	0.0	-12.2
